ChEMBL document CHEMBL5360535, “Expanding the scope of novel 1,2,3-triazole derivatives as new antiparasitic drug candidates” (RSC Med Chem, 2023)

How the values were obtained:
Plasmodium falciparum [1] = experiment: Antimalarial activity against chloroquine-sensitive Plasmodium falciparum D6 assessed as parasite growth inhibition incubated for 48 hrs by LDH assay; format: functional, organism-based; details: D6, 48 h
In short: (§1)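 Asynchronous P. falciparum cultures (2% hematocrit, 2% parasitemia) were exposed to DMSO-dissolved compound dilutions in RPMI-1640. They were held at 37 °C for 48 h in a humidified chamber under 90% N2/5% CO2/5% O2. Growth was read as pLDH activity with Malstat reagent, with medium, RBC and DMSO controls. IC50 came from non-linear logistic dose-response regression, in triplicate.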

[2] = Selectivity index, ratio of IC50 for African green monkey Vero cells to IC50 for Plasmodium falciparum D6; format: toxicity, cell-based; details: read-out: Ratio IC50
In short: (§2)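 SI = Vero IC50 (Neutral Red, 48 h) divided by P. falciparum IC50. Parasite IC50 was from asynchronous D6 or W2 cultures (2% hematocrit, 2% parasitemia), with DMSO-dissolved compounds diluted in RPMI-1640. Incubation was 48 h at 37 °C under 90% N₂/5% CO₂/5% O₂, with growth read by pLDH activity (Malstat). Chloroquine and artemisinin were positive controls.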

Plasmodium falciparum [3] = experiment: Antimalarial activity against chloroquine-resistant Plasmodium falciparum W2 assessed as parasite growth inhibition incubated for 48 hrs by LDH assay; format: functional, organism-based; details: W2, 48 h; in short: as §1
[4] = Selectivity index, ratio of IC50 for African green monkey Vero cells to IC50 for Plasmodium falciparum W2; format: toxicity, cell-based; details: read-out: Ratio IC50; in short: as §2
[5] = Cytotoxicity against African green monkey Vero cells incubated for 48 hrs by Neutral Red assay; format: toxicity, cell-based, Chlorocebus sabaeus
In short: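 Vero cells were maintained in RPMI with 10% heat-inactivated FCS, 0.15% NaHCO₃ and penicillin/streptomycin at 37 °C under 5% CO₂. Confluent monolayers were exposed to various concentrations up to a maximum of 4.75 μg mL⁻¹ for 48 h at 37 °C. Viability was read by Neutral Red uptake, with DMSO as negative control. IC50 was taken from the concentration–response curve.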

Leishmania donovani = experiment: Antileishmanial activity against Leishmania donovani promastigotes assessed as parasite growth inhibition incubated for 72 hrs by alamar blue staining based assay; format: functional, organism-based
In short: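 L. donovani S1 Sudan strain promastigotes were grown at 26 °C in RPMI-1640 (no bicarbonate or pyruvate) with 10% FBS. Compound dilutions were added to cultures at 2 × 10⁶ cells per mL, at final 40, 8 and 1.6 μg mL⁻¹ (footnote: at least six concentrations, each in duplicate). Incubation was 72 h at 26 °C, with Alamar blue read-out. IC50 came from non-linear logistic regression. Experiments were run in triplicate.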

Plasmodium falciparum [6] = experiment: Antiparasitic activity against chloroquine-resistant Plasmodium falciparum W2 infected in red blood cells assessed as inhibition of parasite growth by HRP2 assay; format: functional, organism-based, Red blood cell; details: W2, Erythrocyte

Structure (SMILES) | IC50 (Plasmodium falciparum [1]) | selectivity ratio [2] | IC50 (Plasmodium falciparum [3]) | selectivity ratio [4] | IC50 at 48 h [5] | IC50 (Leishmania donovani) | IC50 (Plasmodium falciparum [6])
CCCCCCCCCCc1cn(Cc2ccccc2)nn1 | 11 µM | > 1.44 | 10.7 µM | > 1.48 | > 15.9 µM |  | 
c1ccc(Cn2cc(-c3ccccc3)nn2)cc1 |  |  |  |  |  | 85 µM | 
CCCCCCCCc1cn(Cc2ccccc2)nn1 |  |  |  |  |  | 22.1 µM | 
CCCCCCCCCCn1cc(C(=O)OC)nn1 | 11.2 µM | > 1.58 | 6.73 µM | > 2.64 | > 17.8 µM | 78.5 µM | 
CCCCCCCCn1cc(CO)nn1 | 13.3 µM | > 1.7 | 6.63 µM | > 3.39 | > 22.5 µM |  | 
COC(=O)c1cn(Cc2ccccc2)nn1 |  |  |  |  |  | 92.1 µM | 
O=C(O)c1cn(Cc2ccccc2)nn1 |  |  |  |  |  | 18.7 µM | 
CCCCCc1cn(C/C=C(\C)CC/C=C(\C)CCC=C(C)C)nn1 | 3.49 µM | > 3.96 | 6.69 µM | > 2.07 | > 13.8 µM |  | 
COC(=O)c1cn(CC=C(C)C)nn1 | 24.3 µM | > 1 | 23.1 µM | 1.06 | > 24.3 µM |  | 
CCCCCc1cn(CCCc2ccccc2)nn1 | 16.3 µM | > 1.13 | 10.9 µM | > 1.7 | > 18.5 µM |  | 
CC(C)=CCC/C(C)=C/CC/C(C)=C\Cn1cc(C(C)O)nn1 (stereo not drawn) |  |  |  |  |  | 59.9 µM | 
CCCCCCCCc1cn(C/C=C/c2ccccc2)nn1 | 10.8 µM | > 1.48 | 10.1 µM | > 1.58 | > 16 µM |  | 
O=Cn1cc(-c2ccnc3cc(Cl)ccc23)nn1 |  |  |  |  |  |  | 1.4 µM
CCOC(=O)Cn1cc(C(=O)OC)nn1 | 12.3 µM | > 1.7 | 12.3 µM | > 1.7 | > 20.9 µM |  | 
CC(C)=CCC/C(C)=C/CC/C(C)=C\Cn1cc(CCO)nn1 | 2.74 µM | > 5.46 | 2.05 µM | > 7.31 | > 15 µM | 63 µM | 
C(=C\c1ccccc1)/Cn1cc(-c2ccccc2)nn1 | 11.5 µM | > 1.58 | 13 µM | > 1.4 | > 18.2 µM |  | 
CCCCCc1cn(C/C=C/c2ccccc2)nn1 |  |  |  |  |  | 74.4 µM | 
CC(C)=CCC/C(C)=C/CC/C(C)=C\Cn1cc(CO)nn1 |  |  |  |  |  | 59.3 µM | 
CCCc1cn(CCCc2ccccc2)nn1 | 15.3 µM | > 1.36 | 11.3 µM | > 1.83 | > 20.7 µM |  | 
CC(C)=CCC/C(C)=C/CC/C(C)=C/Cn1cc(C(C)(C)O)nn1 | 2.35 µM | > 6.09 | 1.99 µM | > 7.2 | > 14.3 µM | 48.3 µM | 
CC(C)=CCC/C(C)=C/CC/C(C)=C\Cn1cc(C(C)(C)O)nn1 |  |  |  |  |  | 63.4 µM | 
CCCc1cn(C/C=C/c2ccccc2)nn1 | 20.9 µM | < 1 | 22 µM | < 1 | > 20.9 µM |  | 
CC(C)=CCC/C(C)=C/CC/C(C)=C/Cn1cc(C(C)O)nn1 (stereo not drawn) |  |  |  |  |  | 56.7 µM | 
CC(C)=CCC/C(C)=C/CC/C(C)=C/Cn1cc(CO)nn1 |  |  |  |  |  | 56 µM | 
CC(C)=CCC/C(C)=C/CC/C(C)=C/Cn1cc(CCO)nn1 |  |  |  |  |  | 63 µM | 
c1ccc(CCCn2cc(-c3ccccc3)nn2)cc1 |  |  |  |  |  | 68.4 µM | 
C[C@@H]1CC[C@H]2[C@@H](C)C(=O)O[C@@H]3O[C@@]4(C)CC[C@@H]1[C@]32OO4 [ARTEMISININ] |  | > 179 |  | > 179 |  |  | 
